From ChEMBL document CHEMBL2046402, “The First Dual ChE/FAAH Inhibitors: New Perspectives for Alzheimer's Disease?” (ACS Med Chem Lett, 2012)

What was measured:
[1] = molecular target: T1, Fatty-acid amide hydrolase 1 (Rattus norvegicus, UniProt P97612); assay: Inhibition of FAAH in rat brain membranes assessed as hydrolysis of [14C]-anandamide preincubated for 20 mins before [14C]-anandamide addition measured after 30 mins; assay type: cell membranes
T1 sequence (P97612 whole entry): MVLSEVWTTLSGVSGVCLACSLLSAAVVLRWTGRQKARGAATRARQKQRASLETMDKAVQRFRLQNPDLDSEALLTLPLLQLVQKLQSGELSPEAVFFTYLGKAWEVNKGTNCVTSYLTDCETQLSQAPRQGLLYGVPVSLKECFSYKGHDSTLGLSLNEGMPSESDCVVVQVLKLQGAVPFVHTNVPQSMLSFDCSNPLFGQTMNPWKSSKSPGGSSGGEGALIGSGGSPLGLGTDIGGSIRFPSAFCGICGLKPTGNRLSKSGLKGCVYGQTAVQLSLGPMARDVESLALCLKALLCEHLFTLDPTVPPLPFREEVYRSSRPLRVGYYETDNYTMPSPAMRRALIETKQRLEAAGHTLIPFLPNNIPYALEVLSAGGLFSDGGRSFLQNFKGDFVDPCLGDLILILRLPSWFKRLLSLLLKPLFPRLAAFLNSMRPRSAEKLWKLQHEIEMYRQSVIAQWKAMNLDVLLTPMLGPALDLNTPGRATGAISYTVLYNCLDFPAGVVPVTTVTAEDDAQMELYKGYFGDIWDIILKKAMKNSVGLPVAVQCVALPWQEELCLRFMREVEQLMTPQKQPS
Method in brief: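 Rat brain membrane FAAH; the inhibitor was preincubated with the enzyme for 20 min before anandamide hydrolysis was measured. Values are reported as IC50.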

[2] = molecular target: T1, Fatty-acid amide hydrolase 1; assay: Inhibition of FAAH in rat brain membranes assessed as hydrolysis of [14C]-anandamide after 30 mins; assay type: cell membranes
Method in brief: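 Rat brain membrane FAAH; activity read as hydrolysis of anandamide, with the inhibitor added without preincubation (pit = 0). Values are reported as IC50.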

[3] = molecular target: T2, Acetylcholinesterase (Homo sapiens, UniProt P22303); assay: Inhibition of human recombinant AChE using acetylthiocholine iodide as substrate preincubated for 120 mins before substrate addition by Ellman's method
T2 sequence (P22303 whole entry): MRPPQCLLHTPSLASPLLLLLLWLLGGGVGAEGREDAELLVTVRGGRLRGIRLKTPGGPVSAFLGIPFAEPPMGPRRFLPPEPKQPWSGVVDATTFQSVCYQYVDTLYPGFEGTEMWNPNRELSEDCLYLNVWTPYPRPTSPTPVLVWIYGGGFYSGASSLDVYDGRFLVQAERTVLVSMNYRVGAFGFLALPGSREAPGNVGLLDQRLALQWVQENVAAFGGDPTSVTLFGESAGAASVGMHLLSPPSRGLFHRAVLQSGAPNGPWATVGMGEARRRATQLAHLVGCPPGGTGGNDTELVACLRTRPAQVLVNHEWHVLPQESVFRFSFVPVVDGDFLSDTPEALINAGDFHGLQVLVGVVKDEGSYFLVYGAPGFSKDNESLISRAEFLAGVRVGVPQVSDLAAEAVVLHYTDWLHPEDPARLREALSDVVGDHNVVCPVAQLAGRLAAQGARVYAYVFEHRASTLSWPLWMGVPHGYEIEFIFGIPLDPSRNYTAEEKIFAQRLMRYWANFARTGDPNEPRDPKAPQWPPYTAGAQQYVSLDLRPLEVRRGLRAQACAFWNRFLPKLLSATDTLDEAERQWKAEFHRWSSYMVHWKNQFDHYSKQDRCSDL

[4] = molecular target: T3, Cholinesterase (Homo sapiens, UniProt P06276); assay: Inhibition of human serum BuChE using butyrylthiocholine iodide as substrate preincubated for 15 mins before substrate addition by Ellman's method
T3 sequence (P06276 whole entry): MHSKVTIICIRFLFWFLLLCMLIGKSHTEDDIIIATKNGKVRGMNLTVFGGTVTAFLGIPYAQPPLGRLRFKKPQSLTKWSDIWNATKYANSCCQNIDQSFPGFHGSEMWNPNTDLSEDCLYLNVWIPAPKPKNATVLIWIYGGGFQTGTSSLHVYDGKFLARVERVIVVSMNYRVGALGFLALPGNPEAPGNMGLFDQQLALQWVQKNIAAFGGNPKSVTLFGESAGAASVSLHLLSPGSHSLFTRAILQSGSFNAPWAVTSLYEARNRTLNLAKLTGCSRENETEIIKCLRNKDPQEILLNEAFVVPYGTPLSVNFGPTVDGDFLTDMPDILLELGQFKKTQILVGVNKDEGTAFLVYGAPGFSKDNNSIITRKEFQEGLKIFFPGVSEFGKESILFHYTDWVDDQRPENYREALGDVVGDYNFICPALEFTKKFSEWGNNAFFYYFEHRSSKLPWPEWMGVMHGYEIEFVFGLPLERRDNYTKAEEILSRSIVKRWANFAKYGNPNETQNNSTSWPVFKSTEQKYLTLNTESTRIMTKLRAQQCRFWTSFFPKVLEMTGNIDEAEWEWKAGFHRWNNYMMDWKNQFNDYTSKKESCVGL

[5] = molecular target: T4, Fatty-acid amide hydrolase 1 (Homo sapiens, UniProt O00519); assay: Inhibition of human recombinant FAAH in assessed as hydrolysis of [14C]-anandamide preincubated for 20 mins before [14C]-anandamide addition measured after 30 mins
T4 sequence (O00519 whole entry): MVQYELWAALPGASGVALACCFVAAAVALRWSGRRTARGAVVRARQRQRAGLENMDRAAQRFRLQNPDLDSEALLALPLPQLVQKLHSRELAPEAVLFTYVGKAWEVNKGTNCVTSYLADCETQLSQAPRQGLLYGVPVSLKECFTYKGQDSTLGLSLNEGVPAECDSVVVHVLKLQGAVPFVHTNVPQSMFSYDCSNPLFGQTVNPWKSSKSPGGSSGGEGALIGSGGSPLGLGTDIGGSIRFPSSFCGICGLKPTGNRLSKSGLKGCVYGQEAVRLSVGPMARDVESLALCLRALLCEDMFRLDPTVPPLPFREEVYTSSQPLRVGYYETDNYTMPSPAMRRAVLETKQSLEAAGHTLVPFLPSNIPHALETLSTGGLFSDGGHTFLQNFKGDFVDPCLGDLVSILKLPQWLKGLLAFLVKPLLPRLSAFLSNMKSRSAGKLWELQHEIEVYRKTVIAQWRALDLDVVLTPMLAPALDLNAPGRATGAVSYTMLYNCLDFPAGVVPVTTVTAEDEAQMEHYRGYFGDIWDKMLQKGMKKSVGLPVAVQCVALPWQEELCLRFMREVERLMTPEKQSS
Method in brief: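 Human recombinant FAAH; the inhibitor was preincubated for 20 min before anandamide hydrolysis was measured. Values are reported as IC50.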

[6] = molecular target: T3, Cholinesterase; assay: Inhibition of human serum BuChE using butyrylthiocholine iodide as substrate by Ellman's method; conditions: TDE = time-dependent effect
[7] = molecular target: T2, Acetylcholinesterase; assay: Inhibition of human recombinant AChE using acetylthiocholine iodide as substrate by Ellman's method; conditions: TDE = time-dependent effect
[8] = molecular target: T2, Acetylcholinesterase; assay: Reversible inhibition of human recombinant AChE using acetylthiocholine iodide as substrate assessed as recovery of enzyme activity after 48 hrs by Ellman's method; set-up: scale not given: the % may be the effect or the level left
[9] = molecular target: T3, Cholinesterase; assay: Reversible inhibition of human serum BuChE using butyrylthiocholine iodide as substrate assessed as recovery of enzyme activity after 48 hrs by Ellman's method; set-up: scale not given: the % may be the effect or the level left

| Compound | IC50 [1] | IC50 [2] | IC50 [3] | IC50 [4] | IC50 [5] | inhibition [6] | inhibition [7] | Activity [8] | Activity [9] |
| --- | --- | --- | --- | --- | --- | --- | --- | --- | --- |
| CCCCCCCNC(=O)Oc1cccc(CN(C)CCCOc2ccc3c(=O)c4ccccc4oc3c2)c1 | 110 nM | 3620 nM | – | – | – | – | – | – | – |
| CCCNC(=O)Oc1cccc(CN(C)CCCOc2ccc3c(=O)c4ccccc4oc3c2)c1 | 100 nM | 9280 nM | – | – | – | – | – | – | – |
| CCCCCCCNC(=O)Oc1cccc(CN(C)CCCOc2ccc3c(=O)cc(-c4ccccc4)oc3c2)c1 | – | 6810 nM | – | – | – | – | – | – | – |
| CCCCCCNC(=O)Oc1cccc(CN(C)CCCOc2ccc3c(=O)c4ccccc4oc3c2)c1 | 290 nM | 4290 nM | – | – | – | – | – | – | – |
| CCCCCCCNC(=O)Oc1cccc(CN(C)CCCOc2ccc3ccc(=O)oc3c2)c1 | 170 nM | 620 nM | – | – | – | – | – | – | – |
| CCCCNC(=O)Oc1cccc(CN(C)CCCOc2ccc3c(=O)cc(-c4ccccc4)oc3c2)c1 | 800 nM | 5540 nM | – | – | – | – | – | – | – |
| CCCCNC(=O)Oc1cccc(CN(C)CCCOc2ccc3c(=O)c4cccnc4oc3c2)c1 | 1400 nM | 4230 nM | – | – | – | – | – | – | – |
| CN(CCCOc1ccc2c(=O)c3cccnc3oc2c1)Cc1cccc(OC(=O)NCCCCCc2ccccc2)c1 | 40 nM | 370 nM | 89.5 nM | 1.71 nM | 520 nM | tde | tde | – | – |
| CN(CCCOc1ccc2ccc(=O)oc2c1)Cc1cccc(OC(=O)NCCCCCc2ccccc2)c1 | 50 nM | 280 nM | 74.9 nM | 1.57 nM | 2260 nM | tde | tde | 30% | 83% |
| CN(CCCOc1ccc2c(=O)c3cccnc3oc2c1)Cc1cccc(OC(=O)NCCCCCCCN2CCOCC2)c1 | 2710 nM | 4310 nM | 139 nM | 27.6 nM | 39000 nM | tde | tde | – | – |
| CCCCNC(=O)Oc1cccc(CN(C)CCCOc2ccc3ccc(=O)oc3c2)c1 | – | 8680 nM | – | – | – | – | – | – | – |
| CN(CCCOc1ccc2ccc(=O)oc2c1)Cc1cccc(OC(=O)NCCCCCCCN2CCOCC2)c1 | 1820 nM | 5590 nM | 119 nM | 11.2 nM | 14800 nM | tde | tde | – | – |
| CNC(=O)Oc1cccc(CN(C)CCCCCCCOc2ccc(-c3cc4ccccc4oc3=O)cc2)c1 | – | 9200 nM | – | – | – | – | – | – | – |
| CCCCCCCNC(=O)Oc1cccc(CN(C)CCCOc2ccc3c(=O)c4cccnc4oc3c2)c1 | 400 nM | 2210 nM | – | – | – | – | – | – | – |
